In ChEMBL document CHEMBL6182837, “Discovery and biological evaluation of nitrofuranyl-pyrazolopyrimidine hybrid conjugates as potent antimicrobial agents targeting Staphylococcus aureus and methicillin-resistant S. aureus” (RSC Med Chem, 2025):
In brackets after ≈: the same amount, converted by molar mass. Activity calls are given as the source filed them. No cut-off for these calls is given here.

Experiments:
[1] = Lipophilicity, logP of compound; type: physicochemical; conditions: octanol/water
[2] = test system: Staphylococcus aureus; test: Bactericidal activity against Staphylococcus aureus ATCC 29213 assessed as reduction in bacterial count at 2 to 4 times MIC incubated for 2 hrs by time-kill assay
[3] = test system: RAW264.7; test: Cytotoxicity against mouse RAW264.7 cells up to 200 ug/ml incubated for 48 to 72 hrs by absorbance based assay; type: toxicity, cell-based; conditions: time 48-72 hrs, dose < 200 µg/ml
Method in brief: (§1)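 MTT read-out: macrophage cells plated at 1 × 10^4 cells per well in DMEM with 10% FBS, 37 °C, 5% CO2; treatment 48 h and 72 h; 2.5 mg ml−1 MTT 3 h, formazan dissolved in DMSO, OD 570 nm; doxorubicin 10 μM control.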

[4] = Hemolytic activity in rabbit erythrocytes up to 200 ug/ml incubated for 4 hrs by absorbance based assay; type: toxicity, cell-based, Oryctolagus cuniculus; conditions: erythrocyte, dose < 200 µg/ml
[5] = Tmax in male Balb/c mouse at 30 mg/kg, po by LC-MS/MS analysis; type: ADME, organism-based; conditions: in vivo
Method in brief: (§2)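 Balb/c mice dosed 1 mg kg−1 intravenously or 30 mg kg−1 orally (2.5 mg kg−1 oral also given); plasma PK parameters derived.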

[6] = test system: Staphylococcus aureus; test: Additive antibacterial activity against methicillin-resistant Staphylococcus aureus ATCC 15187 assessed as fractional inhibitory concentration index at 0.075 ug/ml incubated up to 24 hrs in presence of vancomycin by checkerboard analysis; type: functional; conditions: dose 0.075 µg/ml
Method in brief: (§3)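 Checkerboard microdilution in cation-adjusted MHB, done per CLSI. The compound and partner antibiotic were dissolved in DMSO. The antibiotic was serially diluted across the plate and the compound was twofold serially diluted into the wells to make the combinations. Each well received 0.1 ml of inoculum, a 0.5 McFarland suspension (1.5 × 10^8 CFU ml−1) diluted 1:100 in MHB. Plates were incubated 24 h at 37 °C, then read with Alamar blue (0.04%). FIC index was calculated.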

[7] = test system: Staphylococcus aureus; test: Induction of membrane permeabilization in Staphylococcus aureus ATCC 29213 at 1 to 8 times MIC measured after 80 mins by PI staining based analysis relative to control; type: functional; conditions: 1.333 h
Method in brief: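 PI permeabilization of S. aureus at 1×, 2×, 4×, 8× MIC followed over time up to 80 min; vancomycin 4× and 8× MIC as drug control; untreated blank; percentage permeabilization.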

[8] = Drug metabolism in mouse liver microsomes; type: ADME, Microsome; conditions: read-out: Drug metabolism
[9] = Clearance in male Balb/c mouse at 1 mg/kg, iv by LC-MS/MS analysis; type: ADME, organism-based; conditions: in vivo; method in brief: as §2
[10] = test system: Staphylococcus aureus; test: Synergistic antibacterial activity against Staphylococcus aureus ATCC 29213 assessed as fractional inhibitory concentration index at 0.02 ug/ml incubated up to 24 hrs in presence of vancomycin by checkerboard analysis; type: functional; conditions: dose 0.02 µg/ml; method in brief: as §3
[11] = test system: Staphylococcus aureus; test: Induction of resistance development in Staphylococcus aureus ATCC 29213 assessed as fold increase in MIC at 0.5 MIC measured after 20 passages relative to control; type: functional
Method in brief: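 Bacteria were serially passaged for 20 days after exposure to a sublethal drug concentration. MIC was determined at each passage. Vancomycin and norfloxacin were run as control agents.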

[12] = test system: Staphylococcus aureus; test: Additive antibacterial activity against Staphylococcus aureus ATCC 29213 assessed as fractional inhibitory concentration index at 0.02 ug/ml incubated up to 24 hrs in presence of rifampicin by checkerboard analysis; type: functional; conditions: dose 0.02 µg/ml; method in brief: as §3
[13] = test system: Staphylococcus aureus; test: Disruption of cell membrane integrity in methicillin-resistant Staphylococcus aureus ATCC 15187 assessed as red fluorescence at 1 to 2 times MIC incubated for 2.5 hrs by DAPI/PI staining based fluorescence microscopy; type: functional, organism-based
Method in brief: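 Bacteria treated at 1× and 2× MIC, with vancomycin 2× MIC as control and an untreated blank; stained with DAPI (all cells) and propidium iodide (membrane-damaged cells); imaged by fluorescence microscopy, red PI signal taken as membrane damage.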

[14] = test system: Staphylococcus aureus; test: Induction of resistance development in Staphylococcus aureus ATCC 29213 at 0.5 MIC measured after […]; type: functional, organism-based; conditions: 0.5 M
Method in brief: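 Bacteria serially passaged under sublethal drug exposure over 20 days, with MIC redetermined at each passage; vancomycin and norfloxacin as controls.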

[15] = test system: Staphylococcus aureus; test: Induction of morphological disruption in Staphylococcus aureus ATCC 29213 incubated for 2 to 6 hrs by SEM analysis; type: functional, organism-based; conditions: time 2-6 hrs
Method in brief: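 S. aureus incubated 2 h and 6 h with compound at 1×, 2×, 4× MIC, imaged by scanning electron microscopy; untreated, vancomycin and daptomycin (1×, 2× MIC) controls.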

[16] = Lipophilicity, logD of compound; type: physicochemical; conditions: octanol/water
[17] = test system: Staphylococcus aureus; test: Synergistic bactericidal activity against methicillin-resistant Staphylococcus aureus ATCC 15187 assessed as reduction in bacterial count at 0.075 ug/ml measured after 24 hrs in presence of rifampicin by time-kill assay; type: functional, organism-based; conditions: dose 0.075 µg/ml
[18] = test system: Staphylococcus aureus; test: Antibacterial activity against methicillin-resistant Staphylococcus aureus ATCC 15187 incubated for 24 hrs by Alamar blue staining based microdilution method; type: functional
[19] = test system: Staphylococcus aureus; test: Bactericidal activity against Staphylococcus aureus ATCC 29213 assessed as reduction in bacterial count at 2 to 4 times MIC incubated for 2 to 24 hrs by time-kill assay relative to control; type: functional; design: scale not given: the % may be the effect or the level left; conditions: time 2-24 hrs
[20] = Cmax in male Balb/c mouse at 30 mg/kg, po by LC-MS/MS analysis; type: ADME, organism-based; conditions: in vivo; method in brief: as §2
[21] = Solubility of compound in water; type: physicochemical
[22] = AUC (0 to t) in male Balb/c mouse at 1 mg/kg, iv by LC-MS/MS analysis; type: ADME, organism-based; conditions: in vivo; method in brief: as §2
[23] = test system: Staphylococcus aureus; test: Bacteriostatic activity against Staphylococcus aureus ATCC 29213 assessed as reduction in bacterial count at MIC incubated for 2 to 24 hrs by time-kill assay; type: functional; conditions: time 2-24 hrs
[24] = Cytotoxicity against mouse RAW264.7 cells incubated for 48 to 72 hrs by absorbance based assay; type: toxicity, cell-based; method in brief: as §1
[25] = Volume of distribution in male Balb/c mouse at 1 mg/kg, iv by LC-MS/MS analysis; type: ADME, organism-based; conditions: in vivo; method in brief: as §2
[26] = test system: Staphylococcus aureus; test: Synergistic bactericidal activity against Staphylococcus aureus ATCC 29213 assessed as reduction in bacterial count at 0.02 ug/ml incubated up to 8 hrs in presence of vancomycin by time-kill assay; type: functional; conditions: dose 0.02 µg/ml
Method in brief: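 Time-kill with compound combined with vancomycin at synergistic concentrations (from checkerboard FIC) against S. aureus; CFU followed up to 8 h and at 24 h.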

[27] = test system: Staphylococcus aureus; test: Disruption of cell membrane integrity in Staphylococcus aureus ATCC 29213 assessed as red fluorescence at 1 to 2 times MIC incubated for 2.5 hrs by DAPI/PI staining based fluorescence microscopy; type: functional, organism-based
Method in brief: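 S. aureus treated at 1× and 2× MIC, stained with DAPI (all cells) and PI (damaged membranes), imaged by fluorescence microscopy; vancomycin 2× MIC positive control; untreated blank.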

[28] = test system: Staphylococcus aureus; test: Inhibition of biofilm formation of methicillin-resistant Staphylococcus aureus ATCC 15187 incubated for 27 hrs by absorbance based method; type: functional, organism-based

For `CCCc1nn(C)c2c(Nc3ccc(O)cc3)nc(-c3ccc([N+](=O)[O-])o3)nc12`, the logP [1] was 2.92, the Activity [2] was “Active” and the Activity [3] was “Non-toxic”. For the same molecule, the Activity [4] was “Non-toxic”, the Tmax [5] was 30 min and the “fractional inhibitory concentration index (FICI)” value [6] was 1. For the same molecule, the Activity [7] was 60%, the metabolised [8] was 71% and the clearance [9] was 176 mL/min/kg. The “fractional inhibitory concentration index (FICI)” value [10] was 0.5, the “fold change (FC)” value [11] was 200 and the “fractional inhibitory concentration index (FICI)” value [12] was 0.7. For the same molecule, the Activity [13] was “Active”, the Activity [14] was “inactive” and the Activity [15] was “Active”. For the same molecule, the logD [16] was 2.92, the Activity [17] was “Moderate_effect” and the MIC [18] was 0.15 µg/mL (≈ 0.38 µM). It also gave an Activity [19] of 99.9%, a Cmax [20] of 2010 ng/mL and a solubility [21] of 1 µg/mL (≈ 2.54 µM). The AUC(0-t) [22] was 90.8 ng·h/mL, the Activity [23] was <3 log10CFU and the IC50 [24] was > 100 µg/mL. The Vd [25] was 1.69 L/kg, the Activity [26] was >10 log10CFU and the Activity [27] was “Active”. The inhibition [28] was “Dose-dependent-effect”.
